The subject of data set [1] is Trypanosoma brucei brucei. The data set can be described thus: Antikinetoplastid activity against Trypanosoma brucei brucei CMP by drug incubation infectivity test. The class given is functional. The settings on record: read-out: MEC.
A short description of data set [2]: Cytotoxicity against human MCF7 cells assessed as cell survival at 100 uM after 72 hrs incubation by MTT assay. The settings on record: read-out: Survival. The class given is cell-based. (In general: Tetrazolium assays rely on reduction of a dye to a coloured formazan, in cell work by metabolically active cells.)
Data set [3] deals with Leishmania donovani. Description: Antikinetoplastid activity against Leishmania donovani MHOM/ET/67/HU3 promastigotes after 3 days incubation at 27 degC under dark condition and 5% CO2 atmosphere by MTT assay. The settings on record: MHOM/ET/67/HU3, 72 h. The class given is functional, organism-based.
The nature of data set [4]: Cytotoxicity against mouse RAW264.7 cells assessed as cell survival at 100 uM after 24 hrs incubation by trypan blue exclusion method. The settings on record: read-out: Survival. The class given is cell-based. The essentials: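 RAW 264.7 mouse macrophages grown in DMEM with 10% heat-inactivated FBS, seeded at 5 × 10^4 cells/well, and held 24 h at 37 °C in 5% CO2. Medium was then replaced with fresh DMEM containing compound, followed by a further 24 h incubation. Cells were scraped off, stained with trypan blue and counted live on a hemocytometer. Viability is given as % of untreated cells (100%).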

The subject of data set [5] is Leishmania donovani. The data set can be described thus: Antikinetoplastid activity against Leishmania donovani MHOM/ET/67/HU3 amastigotes after 3 days incubation at 37 degC under dark condition and 5% CO2 atmosphere by SYBR green I dye based assay. The class given is functional, organism-based. The settings on record: MHOM/ET/67/HU3, 72 h. The essentials: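 Axenic amastigotes were obtained by diluting log-phase LV9 promastigotes into amastigote medium (M-199 with KCl, glucose, glutamine, trypticase peptone, haemin, 20% FBS; pH 5.5) and grown at 37 °C in 5% CO2. Parasites were exposed to the compounds for 72 h, then lysed. Growth was read by SYBR Green I DNA fluorescence against a parasite-density standard range, and the IC50 was derived.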

Another data set deals with MCF7. The data set can be described thus: Cytotoxicity against human MCF7 cells assessed as cell viability after 72 hrs incubation by MTT assay. The class given is cell-based. The settings on record: MCF7, 72 h.

For the molecule `Cc1ccc(S(=O)(=O)Oc2c(NC(=O)c3ccc4c(c3)CCC(C)(C)O4)c(=O)n(C)c3ccccc23)cc1`, in data set [1], the minimal effective concentration is > 200 µM. Also, the viability at 72 h, 100 µM in data set [2] is 100%. Besides, the IC50 in the data set with Leishmania donovani [3] amounted to 30 µM.

For the molecule `Cc1ccc(S(=O)(=O)Oc2c([N+](=O)[O-])c(=O)n(C)c3ccccc23)cc1`, the minimal effective concentration in data set [1] was > 200 µM. For the same molecule, the viability at 24 h, 100 µM in data set [4] turned out to be 100%. Besides, the IC50 with Leishmania donovani [3] is 3 µM; in the data set with Leishmania donovani [5], 2 µM.

On to `Cc1ccc(S(=O)(=O)Oc2c(NC(=O)c3cc4ccccc4[nH]3)c(=O)n(C)c3ccccc23)cc1`, for which, in data set [1], the minimal effective concentration was > 200 µM. Besides, the viability at 72 h, 100 µM in data set [2] was 50%. Also, the IC50 in the data set on Leishmania donovani [3] worked out at 42 µM.

Consider `Cn1c(=O)c(NC(=O)c2ccc3c(c2)CCC(C)(C)O3)c(O)c2ccccc21`, for which the minimal effective concentration in data set [1] is > 200 µM. The viability at 72 h, 100 µM in data set [2] was found to be 98%. Further, the IC50 with Leishmania donovani [3] turned out to be 56 µM.

For `Cc1ccc(S(=O)(=O)Oc2c(N)c(=O)n(C)c3ccccc23)cc1`, the minimal effective concentration in data set [1] is 12.5 µM. Besides, the viability at 72 h, 100 µM in data set [2] is 24%. The molecule further came in with an IC50 in the data set with Leishmania donovani [3] of 30 µM.

For `COc1ccc(C(=O)Nc2c(O)c3ccccc3n(C)c2=O)cc1`, in data set [1], the minimal effective concentration was > 200 µM. For the same molecule, the viability at 72 h, 100 µM in data set [2] was determined as 81%. The IC50 was 11 µM in the data set on Leishmania donovani [3] and > 100 µM in the data set with Leishmania donovani [5].

`Cc1ccc(S(=O)(=O)Oc2c(NC(=O)CCCCCCCCCCOn3nnc4ccccc43)c(=O)n(C)c3ccccc23)cc1`: the minimal effective concentration in data set [1] was > 200 µM. Besides, the viability at 72 h, 100 µM in data set [2] amounted to 69%. The IC50 with Leishmania donovani [3] was found to be 37 µM.

Regarding `CCCCCCCCCCCCCCCCOP(=O)([O-])OCC[N+](C)(C)C` [MILTEFOSINE], in data set [4], the viability at 24 h, 100 µM was 85%. This molecule displayed an IC50 in the data set on Leishmania donovani [5] of 5 µM.

As for `COc1ccc(C(=O)Nc2cc3ccccc3n(C)c2=O)cc1`, the minimal effective concentration in data set [1] is > 200 µM. Further, in data set [2], the viability at 72 h, 100 µM is 89%. The IC50 in the data set with Leishmania donovani [3] was > 100 µM.

For the molecule `COc1cc(C(=O)Nc2c(O)c3ccccc3n(C)c2=O)cc(OC)c1OC`, the minimal effective concentration in data set [1] was > 200 µM. Further, the viability at 72 h, 100 µM in data set [2] was 100%. In addition, the results for the IC50 in the data set with Leishmania donovani [3] and in the data set with Leishmania donovani [5] were 3.5 µM and > 100 µM, respectively.

With `Cn1c(=O)c([N+](=O)[O-])c(O)c2ccccc21`, in data set [1], the minimal effective concentration is > 200 µM. Further, the viability at 24 h, 100 µM in data set [4] was 80%. Further, the IC50 in the data set with Leishmania donovani [3] was > 100 µM.

Regarding `N=C(N)c1ccc(OCCCCCOc2ccc(C(=N)N)cc2)cc1` [PENTAMIDINE], the minimal effective concentration in data set [1] came out at 5 µM. Moreover, the viability at 24 h, 100 µM in data set [4] was 75%. The molecule further gave an IC50 in the data set with Leishmania donovani [3] of 2.84 µM.

Turning to `Cn1c(=O)c(NC(=O)CCCCCCCCCCOn2nnc3ccccc32)c(O)c2ccccc21`, in data set [1], the minimal effective concentration is 200 µM. Besides, the viability at 72 h, 100 µM in data set [2] was determined as 72%. Further, the IC50 in the data set with Leishmania donovani [3] was 34 µM.

For `Cc1ccc(S(=O)(=O)Oc2c(NC(=O)c3ccc(F)cc3)c(=O)n(C)c3ccccc23)cc1`, the minimal effective concentration in data set [1] is > 200 µM. Besides, the viability at 72 h, 100 µM in data set [2] was determined as 57%. Further, the IC50 with Leishmania donovani [3] amounted to 49 µM.

For the molecule `CCCCNc1cc2ccccc2n(C)c1=O`, in data set [1], the minimal effective concentration was > 200 µM. Moreover, the viability at 72 h, 100 µM in data set [2] was 10%. For the same molecule, the IC50 in the data set on MCF7 is 7 µM; in the data set on Leishmania donovani [3] it was > 100 µM.

As to `COc1ccc(C(=O)Nc2cc3cc(OC)ccc3n(C)c2=O)cc1`, the minimal effective concentration in data set [1] was > 200 µM. In data set [2], the viability at 72 h, 100 µM is 22%. The IC50 in the data set with Leishmania donovani [3] was > 100 µM.

For the molecule `Cn1c(=O)cc(O)c2ccccc21`, the minimal effective concentration in data set [1] is > 200 µM. In addition, the viability at 24 h, 100 µM in data set [4] amounted to 70%. Further, the IC50 in the data set with Leishmania donovani [3] is > 100 µM.

In the case of `COc1ccc(C(=O)Nc2c(OS(=O)(=O)c3ccc(C)cc3)c3ccccc3n(C)c2=O)cc1`, in data set [1], the minimal effective concentration is > 200 µM. Further, the viability at 72 h, 100 µM in data set [2] is 82%. In the data set on Leishmania donovani [3], this molecule showed an IC50 of 25 µM.

With `CCCC(=O)Nc1c(O)c2ccccc2n(C)c1=O`, the minimal effective concentration in data set [1] is > 200 µM. Also, the viability at 72 h, 100 µM in data set [2] was found to be 97%. Further, the IC50 worked out at 11 µM in the data set on Leishmania donovani [3] and 3 µM with Leishmania donovani [5].

Turning to `COc1ccc(C(=O)Nc2cc3cc(Br)ccc3n(C)c2=O)cc1`, the minimal effective concentration in data set [1] is > 200 µM. For the same molecule, the viability at 72 h, 100 µM in data set [2] turned out to be 20%. In the data set on Leishmania donovani [3], the IC50 is > 100 µM.

As to `Cn1c(=O)c(NC(=O)c2cc3ccccc3[nH]2)c(O)c2ccccc21`, the minimal effective concentration in data set [1] was > 200 µM. In data set [2], the viability at 72 h, 100 µM is 107%. In addition, in the data set with Leishmania donovani [3], the IC50 was > 100 µM.

`COc1cc(C(=O)Nc2c(O)c3ccccc3[nH]c2=O)cc(OC)c1OC`: the minimal effective concentration in data set [1] is > 200 µM. Besides, in data set [2], the viability at 72 h, 100 µM worked out at 76%. Also, the IC50 in the data set on Leishmania donovani [3] is > 100 µM.

For the molecule `Cn1c(=O)c(NC(=O)c2ccc3c(c2)C=CC(C)(C)O3)c(O)c2ccccc21`, in data set [1], the minimal effective concentration was > 200 µM. In addition, the viability at 72 h, 100 µM in data set [2] was 100%. Besides, the midpoint of inhibition in the data set on Leishmania donovani [3], the IC50, lay at 53 µM.

Turning to `O=[N+]([O-])c1c(O)nc2ccccc2c1O`, the minimal effective concentration in data set [1] was > 200 µM. In data set [4], the viability at 24 h, 100 µM came to 90%. The IC50 with Leishmania donovani [3] was > 100 µM.

`COc1cc(C(=O)Nc2c(OS(=O)(=O)c3ccc(C)cc3)c3ccccc3n(C)c2=O)cc(OC)c1OC`: in data set [1], the minimal effective concentration is > 200 µM. The viability at 72 h, 100 µM in data set [2] worked out at 84%. In the data set with Leishmania donovani [3], this molecule had an IC50 of 41 µM.

On to `COc1cc(C(=O)Nc2c(OS(=O)(=O)c3cccs3)c3ccccc3n(C)c2=O)cc(OC)c1OC`, for which the minimal effective concentration in data set [1] is > 200 µM. Besides, the viability at 72 h, 100 µM in data set [2] stood at 77%. Besides, the IC50 in the data set with Leishmania donovani [3] stood at 14 µM.

Turning to `CCCC(=O)Nc1c(OS(=O)(=O)c2ccc(C)cc2)c2ccccc2n(C)c1=O`, the minimal effective concentration in data set [1] is > 200 µM. In addition, the viability at 72 h, 100 µM in data set [2] is 55%. For the same molecule, the IC50 in the data set with Leishmania donovani [3] came to 50 µM.

In the case of `COc1cc(C(=O)Nc2c(OS(=O)(=O)c3ccc(C)cc3)c3ccccc3[nH]c2=O)cc(OC)c1OC`, the minimal effective concentration in data set [1] was > 200 µM. For the same molecule, the viability at 72 h, 100 µM in data set [2] is 55%. Moreover, in the data set with Leishmania donovani [3], the IC50 stood at 18 µM.

In the case of `Cc1ccc(S(=O)(=O)Oc2c(NC(=O)c3ccc4c(c3)C=CC(C)(C)O4)c(=O)n(C)c3ccccc23)cc1`, the minimal effective concentration in data set [1] was > 200 µM. The viability at 72 h, 100 µM in data set [2] was 37%. In addition, the IC50 in the data set on Leishmania donovani [3] came to 30 µM.

`Cn1c(=O)c(NC(=O)c2ccc(F)cc2)c(O)c2ccccc21`: the minimal effective concentration in data set [1] was > 200 µM. In addition, in data set [2], the viability at 72 h, 100 µM was determined as 74%. For the same molecule, the IC50 in the data set on Leishmania donovani [3] is > 100 µM.

The IC50 is the concentration that inhibits the measured activity by half.

Values taken from ChEMBL document CHEMBL2021923, “Synthesis and antikinetoplastid activities of 3-substituted quinolinones derivatives” (Eur J Med Chem, 2012).
